Hsp70 activator: Hsp70 transcriptional activation, primary screen | HeLa Hsp70 promoter luciferase reporter, luminescence; scaled: vehicle 0, proteasome-inhibitor control 100% | activation, % at 10 µM | 200,000 compounds, 0.04% hits | AID 1203;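 active means activation above the mean across all tested compounds plus 3 SD, cutoff set per campaign, cut at about 5.5% in these data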;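 further: 100% = MG132 at 30 µM as the positive control and 0% = DMSO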
HSF1 activator: increases HSF-1 driven luciferase reporter signal; activation, % at 9 µM; 300,000 compounds, 1.7% hits; NIH3T3-HGL HSF-1 luciferase reporter, MG132, 8 h; 100% = twice DMSO control signal;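 active means mean replicate activation of at least 50% with a set share of replicates each reaching 50%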;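 further: 0% = median of the neutral control wells and 100% = twice that signal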
HKDC1 inh: inhibitors of human hexokinase HKDC1; recombinant HKDC1, G6PDH/diaphorase resazurin coupled fluorescence; inhibition, % at 20 µM; 340,000 compounds, 0.16% hits; AID 493160;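 active means inhibition above about 35% when tested at 20 µM, limit read from the data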;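 further: plate controls were DMSO wells with enzyme for no effect and DMSO wells lacking enzyme for full effect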
Target sequence (Q2TB90 whole entry, looked up): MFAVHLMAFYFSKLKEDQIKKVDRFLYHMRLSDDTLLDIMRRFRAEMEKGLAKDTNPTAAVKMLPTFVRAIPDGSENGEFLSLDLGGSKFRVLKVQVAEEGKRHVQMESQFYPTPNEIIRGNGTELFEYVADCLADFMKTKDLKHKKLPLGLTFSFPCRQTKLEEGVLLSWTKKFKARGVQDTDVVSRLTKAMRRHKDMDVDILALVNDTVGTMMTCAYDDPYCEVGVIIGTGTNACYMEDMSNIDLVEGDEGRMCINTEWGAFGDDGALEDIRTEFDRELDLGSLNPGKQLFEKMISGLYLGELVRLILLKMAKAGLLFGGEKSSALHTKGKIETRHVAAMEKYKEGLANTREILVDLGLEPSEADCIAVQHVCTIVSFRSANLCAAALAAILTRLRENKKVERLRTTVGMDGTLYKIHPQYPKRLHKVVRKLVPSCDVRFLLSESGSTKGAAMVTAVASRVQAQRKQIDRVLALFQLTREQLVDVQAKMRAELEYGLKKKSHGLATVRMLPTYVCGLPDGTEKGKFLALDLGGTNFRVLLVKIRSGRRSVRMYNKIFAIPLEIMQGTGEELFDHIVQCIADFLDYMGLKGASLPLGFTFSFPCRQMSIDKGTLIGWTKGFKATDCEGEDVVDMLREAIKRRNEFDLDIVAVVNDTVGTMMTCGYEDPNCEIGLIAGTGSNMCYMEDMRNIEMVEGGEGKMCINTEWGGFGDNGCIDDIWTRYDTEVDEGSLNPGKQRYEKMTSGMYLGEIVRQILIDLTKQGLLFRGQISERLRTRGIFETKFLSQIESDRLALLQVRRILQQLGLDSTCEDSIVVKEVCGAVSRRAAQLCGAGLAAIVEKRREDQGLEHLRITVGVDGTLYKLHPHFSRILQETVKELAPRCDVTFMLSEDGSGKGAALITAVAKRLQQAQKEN
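Test system: recombinant HKDC1 (HK5) hexokinase enzyme, produced in-house; Amount: enzyme 5 µg/mL final; Buffer or medium: Tris pH 8.0 buffer with MgCl2, Tween-20, BSA, BME; Reagent: glucose and ATP substrates; Doses: 20 µM test compound, 1% DMSO; Incubation: 90 min reaction incubation at room temperature, dark; Detection: resorufin fluorescence at 613 nm.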
HSP90 refold inh: HSP90 refolding inhibition in rabbit reticulocyte lysate; luciferase refolding luminescence, 3 h; inhibition, % at 5.6 µM; 290,000 compounds, 0.91% hits;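 active means inhibition above the screen-wide mean plus 3 SD, computed separately per campaign, cut at about 16% in these data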;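 further: 0% = DMSO wells and 100% = 60 µM geldanamycin wells; inhibitors lower the luminescence because luciferase stays unfolded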
HSF1 inh: HSF1 inhibition | NIH3T3-HGL HSE-luciferase, MG132-induced, luminescence 8 h; active compounds read low | activity change, negative = inhibition, % at 7.5 µM (by protocol) | AID 2098 | 300,000 compounds, 0.77% hits;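 active means more than half of replicate wells show activity change below -50%, luminescence cut by over half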;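 further: luciferase reports HSF-1 transcriptional activity via heat shock element; 0% = median of DMSO wells and -100% = zero luminescence signal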
TbHK1 inh: blocks Trypanosoma brucei hexokinase 1 activity. recombinant TbHK1, G6PDH-coupled NADH A340. inhibition, % at 10 µM. 220,000 compounds, 0.11% hits;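 active means inhibition of 50% or more in the single-dose primary screen; inactive means inhibition below 50%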
Active calls of the source: *; . = no result given. An excerpt weighted towards active compounds, which were near 3.1% of everything screened.

SMILES | Hsp70 activator | HSF1 activator | HKDC1 inh | HSP90 refold inh | HSF1 inh | TbHK1 inh
CCn1c(COc2ccccc2)nnc1SCc1ccc(C#N)cc1 | -0.3 | 55.8* | 2.1 | 0.1 | 38.4 | 1.6
CCOc1ccc(NC(=O)CSc2ccc(-c3ccccn3)nn2)cc1 | -0.3 | 4.8 | -8.2 | 0.1 | 5.2 | -0.1
Cc1ccc(NC(=O)CN2CCN(C(=O)c3ccco3)CC2)cc1S(=O)(=O)N(C)C | . | . | -3.3 | . | . | .
Cc1nn(CC(=O)NCc2ccccc2)c(C)c1[N+](=O)[O-] | 0.0 | -3.1 | -6.4 | -2.5 | -1.2 | 2.4
CS(=O)(=O)c1ccc(C(=O)OCc2nnc(-c3ccc(Cl)cc3)o2)cc1[N+](=O)[O-] | 0.0 | -95.4 | 27.1 | -0.9 | -96.0* | -1.2
Cc1ccc(S(=O)(=O)Nc2nc3ccccc3nc2NCc2ccco2)cc1 | -0.1 | 67.6* | 5.7 | -0.8 | 44.3 | -10.7
COc1ccc(S(=O)(=O)Oc2ccccc2C(N)=O)cc1 | . | . | -4.8 | . | . | .
CCCN(CC(=O)Nc1ccc(F)c(F)c1F)C(=O)CCc1nc2ccccc2c(=O)[nH]1 | . | -11.1 | 1.1 | . | -0.7 | .
COc1ccc(-c2cccc(NC(=O)c3cccs3)c2)nn1 | . | 6.2 | -0.5 | . | 4.1 | .
COc1ccccc1P(=O)(Cc1ccccc1)c1ccccc1 (centres undefined) | . | -1.0 | 0.3 | -0.6 | 3.0 | .
COc1ccc(C)cc1NC(=O)CN1C(=O)COc2ccc(S(=O)(=O)N3CCC(C)CC3)cc21 | . | -15.6 | -1.7 | 3.8 | -16.5 | .
CCCn1c(SCc2nc3sc(C)c(C)c3c(=O)[nH]2)nc2ccccc2c1=O | 0.5 | 113.8* | 6.7 | -1.1 | 61.0 | -0.9
c1ccc2sc(Nc3nc4cc5c(cc4s3)OCO5)nc2c1 | -0.1 | 75.7* | -9.6 | 4.2 | 36.9 | 20.9
CCOc1ccc(NC(=O)n2ncc3c(C)cccc32)cc1 | . | 11.3 | -3.8 | -7.0 | 8.6 | .
CSc1nc(Cl)c(Cc2ccc(OC(C)C)cc2)c(N(C)C)n1 | -0.5 | 58.5* | -1.9 | 2.4 | 17.5 | -6.2
Cc1ccc(O)c(-c2cc(C(F)(F)C(F)F)[nH]n2)c1 | -0.4 | 80.0* | -3.3 | -1.3 | 49.9 | 16.8
COc1cccc(/C=C/C(=O)c2ccc[nH]2)c1 | 0.2 | 86.2* | -2.5 | -4.3 | 50.4 | -53.6
COc1ccc(Nc2nc3[nH]c(=O)cc(O)c3s2)cc1 | -0.2 | -6.5 | 3.0 | -5.2 | -5.5 | -14.4
COc1cccc(/C=C/C(=O)NCc2ccc3c(c2)OCO3)c1 | . | -87.2 | -3.6 | -2.3 | -84.9* | .
CC(=O)Nc1ccc(NC(=S)NC(=O)/C=C/c2ccc(Cl)cc2)cc1 | -0.2 | -11.2 | -8.6 | -0.3 | -3.2 | -10.6
O=C1/C(=N\S(=O)(=O)c2cccs2)C([n+]2cccc(Cc3ccccc3)c2)=C([O-])c2ccccc21 | . | 139.1* | 5.6 | 5.4 | 87.6 | -17.8
Cc1c(N/N=C(\C#N)C(=O)c2ccccc2)c(=O)n(-c2ccccc2)n1C | -0.3 | 6.1 | 0.4 | -0.6 | 7.4 | 47.3
COc1ccc(NC(=O)CSc2nnc(Cn3cnc([N+](=O)[O-])n3)n2C)cc1 | -0.5 | 66.5* | -6.9 | -3.5 | 33.6 | 2.6
c1ccc(Cn2nnnc2C(c2cccs2)N2CCc3ccccc3C2)cc1 (centres undefined) | -0.2 | 177.3* | -0.8 | 5.8 | 135.4 | 4.4
O=C(Nc1nc2c(s1)COc1ccccc1-2)c1cccs1 | -0.2 | 12.3 | 1.2 | -5.7 | 4.4 | -11.9
SMILES | Hsp70 activator | HSF1 activator | HKDC1 inh | HSP90 refold inh | HSF1 inh | TbHK1 inh
Cc1ccc(C(=O)OCn2ncc(Cl)c(Cl)c2=O)cc1 | 87.7* | -94.7 | 22.9 | -0.6 | -93.6* | 2.9
Cc1cccc(C)c1NC(=O)C1CCN(S(C)(=O)=O)CC1 | . | 2.9 | 5.2 | -1.1 | -1.8 | .
O=C(N/N=C/C(Br)=C/c1ccccc1)c1cc(-c2ccco2)[nH]n1 | 0.1 | 130.2* | -4.7 | 0.8 | 125.0 | 0.2
OCc1ccc(O)c2ncccc12 | -0.2 | -58.2 | -15.8 | -2.8 | -53.7* | 11.8
O=S(=O)(NCc1ccccc1)c1ccc(Cl)cc1 | -0.3 | 5.5 | -0.1 | 5.9 | -1.5 | 1.9
COc1ccccc1-c1nnc(Nc2nc3c(OC)cccc3s2)o1 | 0.1 | 213.5* | -0.1 | 1.4 | 124.8 | 4.8
Cc1cccc(C(=O)NC(=S)Nc2ccccc2C(=O)O)c1 | 0.0 | 10.0 | -10.3 | -1.8 | 5.5 | -9.9
COc1cc(C2C(C#N)=C(N)OC3=C2C(=O)CCC3)c([N+](=O)[O-])cc1OC (centres undefined) | -0.3 | -82.7 | 11.2 | 1.6 | -76.6* | -3.2
CN(C)c1ccc(P(=O)(OC2CCCCC2)C(O)c2cccnc2)cc1 (centres undefined) | -0.2 | 21.7 | 0.8 | 1.7 | 2.0 | 1.5
CC1(C)CC(NC(=O)COc2ccc(Br)cc2Cl)CC(C)(C)N1 | . | -19.0 | -6.0 | 5.5 | -14.4 | .
CCc1nn(CC(=O)NCCCN2CCOCC2)c(=O)c2cc3c(OC)cccc3n12 | . | . | -0.7 | . | . | .
Cc1c(NC(=O)Nc2ccc(F)cc2F)c(=O)n(-c2ccccc2)n1C | . | -1.2 | -5.3 | 0.4 | -6.6 | .
CC1=C(C(=O)OCc2ccccc2)C(c2ccccc2Cl)NC(=O)N1CCCC(=O)O (centres undefined) | . | 9.8 | 0.2 | 1.9 | -5.0 | .
O=C(c1ccccn1)N(Cc1ccco1)C1(C(=O)NC2CCCC2)CCCCC1 | -0.3 | 61.1* | 3.4 | 3.5 | 22.7 | -5.4
NNC(=O)c1cc2ccccc2cc1O | -0.5 | 11.1 | -9.4 | 0.0 | -2.8 | -4.0
O=C(COc1ccc(/C=C\[N+](=O)[O-])cc1)N1CCOCC1 | 0.6 | 181.4* | 4.9 | 0.0 | 154.6 | -14.2
COc1cccc(Cn2c(=O)sc3ccccc3c2=O)c1 | -0.2 | 81.3* | -0.6 | -1.9 | 45.9 | 0.4
CCOc1ccc(Nc2ccnc3cc(Cl)ccc23)cc1 | . | -3.6 | -7.5 | -6.5 | -13.1 | -10.5
Cc1ccc(SCCN2CCN(C)CC2)cc1 | . | 57.9* | -4.9 | -4.6 | 17.8 | .
O=C(Nc1cccc(Cl)c1)N(CCN1CCOCC1)Cc1cccc(Cl)c1 | -0.3 | 29.1 | 8.1 | -1.8 | -0.4 | -14.8
CC(C)NC(=O)CN(C(=O)CCC(=O)Nc1nccs1)c1ccc2c(c1)OCO2 | . | 65.7* | -2.7 | -3.0 | 21.5 | .
COc1ccc(/C(C)=N/NC(=S)NCCc2ccccc2)c(O)c1 | . | 52.9* | -25.1 | 2.3 | 20.7 | .
CCOc1ccc(NC2=CC(=O)C(=O)c3ccccc32)cc1 | . | -25.0 | 21.9 | . | -25.0 | .
CCN(CC)CCCN1C=C2C(=O)C(C)(OC(=O)CCC(=O)OC)C(=O)C(Br)=C2C=C1c1ccc(OC)cc1 (centres undefined) | . | 22.3 | 19.3 | . | 1.1 | .
c1ccc(SCCOCCN2CCOCC2)cc1 | . | 64.3* | -6.4 | -6.1 | 25.2 | .
CC(=O)Nc1ccc(NC(=O)C(C)OC(=O)/C=C/c2ccc3c(c2)OCO3)cc1 (centres undefined) | . | 15.6 | -3.2 | . | -1.7 | .
Cc1ccc(N=C2SC(C(=O)NCCc3ccccc3)CC(=O)N2C)cc1C (centres undefined) | -0.3 | 69.8* | -0.7 | -0.8 | 17.7 | -1.2
CN(C)S(=O)(=O)c1ccc(C(=O)OCC2CCCO2)cc1 (centres undefined) | . | 10.9 | -5.7 | -1.1 | 1.7 | .
O=C(CSc1nc2ccsc2c(=O)n1CC1CCC(C(=O)O)CC1)NCCc1ccc(Cl)cc1 (centres undefined) | . | 14.0 | -4.6 | -1.8 | -5.5 | .
CCn1c(O)c(/C=C2\C=Nc3ccccc32)sc1=Nc1ccc(C)cc1 | -0.2 | 20.2 | -4.0 | -1.6 | 7.2 | -12.2

Source: PubChem
